Source: ChEMBL document CHEMBL3232887, “Propargyl-linked antifolates are dual inhibitors of Candida albicans and Candida glabrata” (J Med Chem, 2014)
Values after ≈ are worked out from the molar mass of the structure shown. Active and inactive are the calls of the source. The calls are words filed in the database; no cut-off is given here.

What was measured:
Candida albicans [1] = assay: Antifungal activity against Candida albicans NCCLS84 after 24 hrs by XTT assay; format: functional; details: SC5314, 24 h, in the assay text read “SC5314” for “NCCLS84”
MCF10 = assay: Cytotoxicity against human MCF10 cells; format: cell-based
Nakaseomyces glabratus = assay: Antifungal activity against Candida glabrata NCCLS84 after 24 hrs by Alamar Blue assay; details: NCCLS84, 24 h
[2] = Kinetic solubility of the compound in water after 30 mins by HPLC analysis; format: physicochemical; details: read-out: Kinetic_solubility
[3] = Inhibition of Candida glabrata DHFR using dihydrofolate as substrate preincubated for 5 mins followed by substrate addition in presence of NADPH; parameters: species or system Nakaseomyces glabratus
Summary of the method: (§1)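 Racemic inhibitor from DMSO stock (<2% DMSO in assay) was preincubated 5 min with enzyme and 100 μM NADPH. NADPH consumption was followed at 340 nm for 1 min at 25 °C, in triplicate.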

Dihydrofolate reductase [4] = target: T1, Dihydrofolate reductase (Homo sapiens, UniProt P00374); assay: Inhibition of human DHFR using dihydrofolate as substrate preincubated for 5 mins followed by substrate addition in presence of NADPH; summary of the method: as §1
T1 sequence (P00374 whole entry): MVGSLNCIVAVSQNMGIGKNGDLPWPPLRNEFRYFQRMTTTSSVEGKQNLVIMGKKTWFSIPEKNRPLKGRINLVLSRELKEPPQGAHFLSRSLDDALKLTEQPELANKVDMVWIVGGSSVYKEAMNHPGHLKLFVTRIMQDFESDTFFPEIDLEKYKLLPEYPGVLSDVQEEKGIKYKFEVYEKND

Dihydrofolate reductase [5] = target: T2, Dihydrofolate reductase (Candida albicans, UniProt P22906); assay: Inhibition of Candida albicans DHFR using dihydrofolate as substrate preincubated for 5 mins followed by substrate addition in presence of NADPH
T2 sequence (P22906 whole entry): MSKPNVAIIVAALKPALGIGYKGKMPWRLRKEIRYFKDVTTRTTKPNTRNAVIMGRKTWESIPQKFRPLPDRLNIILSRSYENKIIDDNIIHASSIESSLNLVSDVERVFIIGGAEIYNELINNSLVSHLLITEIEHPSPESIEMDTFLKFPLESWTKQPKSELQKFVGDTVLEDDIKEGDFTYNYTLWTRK
Summary of the method: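 Consumption of NADPH followed at 340 nm for 1 min at 25 °C. Buffer: 20 mM TES pH 7.0, 50 mM KCl, 10 mM 2-mercaptoethanol, 0.5 mM EDTA, 1 mg/mL BSA. Saturating 100 μM NADPH and 100 μM dihydrofolate, limiting enzyme. Racemic inhibitor was added from DMSO stocks at under 2% DMSO final. Triplicate runs.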

[6] = Kinetic solubility of the compound in water after 30 mins by HPLC analysis in presence of 0.02% HPMC; format: physicochemical; details: water with 0.02% HPMC; read-out: Kinetic_solubility
[7] = Selectivity ratio of IC50 for human DHFR to IC50 for Candida glabrata DHFR
[8] = Selectivity ratio of IC50 for human DHFR to IC50 for Candida albicans DHFR
Candida albicans [9] = assay: Antifungal activity against Candida albicans after 24 hrs by assay
Candida albicans [10] = assay: Antifungal activity against Candida albicans NCCLS84 at 100 ug/ml after 24 hrs by XTT assay; format: functional, organism-based
Candida albicans [11] = assay: Antifungal activity against Candida albicans after 24 hrs by assay in presence of 0.01% Triton X-100

Structure (SMILES): CCc1nc(N)nc(N)c1C#CC(C)c1ccc(-c2ccccc2)nc1 (stereo unspecified)
- MIC (Candida albicans [1]): 0.39 µg/mL (≈ 1.14 µM)
- IC50 (MCF10): 148000 nM
- MIC (Nakaseomyces glabratus): 0.78 µg/mL (≈ 2.27 µM)
- solubility kinetic at 0.5 h [2]: 20 µg/mL (≈ 58.2 µM)
- IC50 [3]: 23 nM

Structure (SMILES): CCc1nc(N)nc(N)c1C#CC(C)c1ccc(-c2ccncc2)cc1OC (stereo unspecified)
- MIC (Candida albicans [1]): 25 µg/mL (≈ 66.9 µM)
- IC50 (Dihydrofolate reductase [4]): 127 nM
- IC50 (MCF10): 216000 nM
- MIC (Nakaseomyces glabratus): 0.78 µg/mL (≈ 2.09 µM)
- IC50 [3]: 19 nM
- IC50 (Dihydrofolate reductase [5]): 33 nM

Structure (SMILES): COc1cc(-c2ccccc2)ccc1C(C)C#Cc1c(C)nc(N)nc1N (stereo unspecified)
- MIC (Candida albicans [1]): 1.6 µg/mL (≈ 4.46 µM)
- IC50 (Dihydrofolate reductase [4]): 340 nM
- solubility kinetic at 0.5 h [6]: 25 µg/mL
- IC50 (MCF10): 74000 nM
- MIC (Nakaseomyces glabratus): 0.39 µg/mL (≈ 1.09 µM)
- IC50 (Dihydrofolate reductase [5]): 20 nM

Structure (SMILES): COc1cc(-c2ccccc2)cc(C(C)C#Cc2c(C)nc(N)nc2N)c1 (stereo unspecified)
- MIC (Candida albicans [1]): 23 µg/mL (≈ 64.2 µM)
- IC50 [3]: 7.3 nM

Structure (SMILES): CCc1nc(N)nc(N)c1C#CC(C)c1ccc(-c2ccccc2)cc1OC (stereo unspecified)
- MIC (Candida albicans [1]): 6.3 µg/mL (≈ 16.9 µM)
- IC50 (Dihydrofolate reductase [4]): 172 nM
- MIC (Nakaseomyces glabratus): 1.6 µg/mL (≈ 4.3 µM)
- IC50 [3]: 31 nM
- Ratio IC50 [7]: 6
- Ratio IC50 [8]: 4
- IC50 (Dihydrofolate reductase [5]): 49 nM

Structure (SMILES): COc1cc(C(C)C#Cc2c(C)nc(N)nc2N)ccc1-c1ccccc1 (stereo unspecified)
- MIC (Candida albicans [1]): 6.25 µg/mL (≈ 17.4 µM)
- IC50 (MCF10): 80000 nM
- MIC (Nakaseomyces glabratus): 0.78 µg/mL (≈ 2.18 µM)

Structure (SMILES): COc1cc(C(C)C#Cc2c(C)nc(N)nc2N)c(OC)cc1-c1ccccc1 (stereo unspecified)
- MIC (Candida albicans [1]): 3.1 µg/mL (≈ 7.98 µM)
- IC50 (Dihydrofolate reductase [4]): 314 nM
- MIC (Nakaseomyces glabratus): 1.6 µg/mL (≈ 4.12 µM)
- IC50 [3]: 8.2 nM
- IC50 (Dihydrofolate reductase [5]): 36 nM

Structure (SMILES): CCc1nc(N)nc(N)c1C#CC(C)c1ccc(-c2ccc(OC(N)=O)cc2)cc1OC (stereo unspecified)
- MIC (Candida albicans [9]): inactive

Structure (SMILES): CCc1nc(N)nc(N)c1C#CC(C)c1ccc(-c2ccc(O)cc2)cc1OC (stereo unspecified)
- IC50 (MCF10): 148000 nM
- Activity (Candida albicans [10]): inactive

Structure (SMILES): CCc1nc(N)nc(N)c1C#CC(C)c1cnc(-c2ccccc2)nc1 (stereo unspecified)
- MIC (Candida albicans [1]): 0.19 µg/mL (≈ 0.552 µM)
- IC50 (MCF10): 216000 nM
- MIC (Nakaseomyces glabratus): 0.78 µg/mL (≈ 2.26 µM)
- solubility kinetic at 0.5 h [2]: 60 µg/mL (≈ 174 µM)
- IC50 [3]: 22 nM

Structure (SMILES): CCc1nc(N)nc(N)c1C#CC(C)c1ccc(-c2ccc(F)cc2)cc1OC (stereo unspecified)
- MIC (Candida albicans [1]): 1.8 µg/mL (≈ 4.61 µM)
- IC50 (Dihydrofolate reductase [4]): 148 nM
- IC50 (MCF10): 60000 nM
- MIC (Nakaseomyces glabratus): 7.5 µg/mL (≈ 19.2 µM)
- IC50 (Dihydrofolate reductase [5]): 43 nM

Structure (SMILES): CCc1nc(N)nc(N)c1C#CC(C)c1ccc(-c2ccccc2)cc1 (stereo unspecified)
- MIC (Candida albicans [1]): 7.5 µg/mL (≈ 21.9 µM)
- IC50 (Dihydrofolate reductase [4]): 174 nM
- IC50 (MCF10): 505000 nM
- MIC (Nakaseomyces glabratus): 3.1 µg/mL (≈ 9.05 µM)
- IC50 [3]: 6 nM
- IC50 (Dihydrofolate reductase [5]): 23 nM

Structure (SMILES): CCc1nc(N)nc(N)c1C#CC(C)c1ccc(-c2ccc(C(=O)OC)cc2)cc1OC (stereo unspecified)
- IC50 (MCF10): 96000 nM

Structure (SMILES): CCc1nc(N)nc(N)c1C#CC(C)c1ccc(-c2ccc(C)cc2)cc1OC (stereo unspecified)
- MIC (Candida albicans [1]): 3.1 µg/mL (≈ 8.02 µM)
- IC50 (Dihydrofolate reductase [4]): 208 nM
- MIC (Nakaseomyces glabratus): 1.6 µg/mL (≈ 4.14 µM)
- IC50 [3]: 22 nM
- Ratio IC50 [7]: 9
- Ratio IC50 [8]: 4
- IC50 (Dihydrofolate reductase [5]): 48 nM

Structure (SMILES): CCc1nc(N)nc(N)c1C#CC(C)c1cc(OC)cc(-c2ccncc2)c1 (stereo unspecified)
- MIC (Candida albicans [1]): 25 µg/mL (≈ 66.9 µM)
- MIC (Candida albicans [11]): 6.25 µg/mL
- MIC (Nakaseomyces glabratus): 1.3 µg/mL (≈ 3.48 µM)

Structure (SMILES): CCc1nc(N)nc(N)c1C#CC(C)c1ccc(-c2ccc(C#N)cc2)cc1OC (stereo unspecified)
- IC50 (MCF10): 50000 nM

Structure (SMILES): CCc1nc(N)nc(N)c1C#CC(C)c1ccc(-c2ccc(C)cc2)nc1 (stereo unspecified)
- MIC (Candida albicans [1]): 0.39 µg/mL (≈ 1.09 µM)
- Activity (Candida albicans [11]): Active
- MIC (Nakaseomyces glabratus): 0.2 µg/mL (≈ 0.56 µM)
- solubility kinetic at 0.5 h [2]: 15 µg/mL (≈ 42 µM)
- IC50 [3]: 27 nM

Structure (SMILES): CCc1nc(N)nc(N)c1C#CC(C)c1ccc(-c2ccc(N(C)C)cc2)cc1OC (stereo unspecified)
- MIC (Candida albicans [9]): inactive
